This is an account of results in ChEMBL document CHEMBL1131090, “Discovery of N-[2-[5-[Amino(imino)methyl]-2-hydroxyphenoxy]-3, 5-difluoro-6-[3-(4, 5-dihydro-1-methyl-1H-imidazol-2-yl)phenoxy]pyridin-4-yl]-N-methylgl y cine (ZK-807834): a potent, selective, and orally active inhibitor of the blood coagulation enzyme factor Xa” (J Med Chem, 1998).

A word on the Ki: it is the dissociation constant of the complex between target and ligand, obtained from inhibition or displacement. Read a low Ki as a stronger hold on the target.

One data set addresses Prothrombin (Homo sapiens, UniProt P00734). As to the kind of experiment: Inhibitory potency was measured against human thrombin. A digest of the protocol:
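Purified human thrombin (16 nM final) was assayed chromogenically with S-2302 (300 μM final) in 50 mM Tris-HCl pH 7.5, 150 mM NaCl, 2.5 mM CaCl2, 0.1% PEG 6000 at room temperature. Varying inhibitor concentrations were tested at a substrate level equal to Km, assuming a competitive mechanism, to derive Ki.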

Another data set deals with T1, Serine protease 1 (Bos taurus, UniProt P00760).
T1 sequence (P00760 whole entry): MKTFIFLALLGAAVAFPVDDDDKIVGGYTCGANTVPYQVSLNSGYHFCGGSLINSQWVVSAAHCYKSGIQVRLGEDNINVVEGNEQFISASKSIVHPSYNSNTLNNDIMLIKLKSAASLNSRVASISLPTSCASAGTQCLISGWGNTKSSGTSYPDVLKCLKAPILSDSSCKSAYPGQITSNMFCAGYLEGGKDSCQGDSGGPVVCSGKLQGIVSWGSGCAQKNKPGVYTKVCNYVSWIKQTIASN
As to the kind of experiment: Inhibitory potency was measured against bovine trypsin.

The next data set concerns the target Coagulation factor X (Homo sapiens, UniProt P00742). As to the kind of experiment: Inhibitory potency was measured against human coagulation factor X.
The nature of data set [1]: Inhibitor plasma concentration was measured in dogs on 10 mg/kg oral dosing after 1 hr administration; uM. Also noted: dose 10 mg/kg, route oral. Conditions: dog. It is filed as ADME, organism-based, Canis lupus familiaris. The gist of the method: (§1)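 Conscious beagles (10–16 kg) were given 10 mg/kg by oral gavage as homogeneous solutions in aqueous acid (n = 3). Plasma inhibitor concentrations were measured at the stated times by an ex vivo FXa inhibition activity assay. For ester/acid pairs, the value is the total ester plus acid concentration.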

Data set [2] in a line: Prothrombin time concentration to give a 2-fold extension activity against pooled lyophilized human plasma. It is filed as functional. The gist of the method: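 Prothrombin time was measured in pooled lyophilized human plasma with Thromboplastin IS on an automated coagulation analyzer. The value is the inhibitor concentration that doubles PT.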
A short description of data set [3]: Inhibitor plasma concentration was measured in dogs on 10 mg/kg oral dosing after 2 hr administration; uM. It is filed as ADME, organism-based, Canis lupus familiaris. Also noted: dose 10 mg/kg, route oral. The settings on record: dog. A digest of the protocol:
as §1

Data set [4] can be described thus: Inhibitor plasma concentration was measured in dogs on 10 mg/kg oral dosing after 4 hr administration; uM. It is filed as ADME, organism-based, Canis lupus familiaris. Also noted: dose 10 mg/kg, route oral. Conditions: dog. The gist of the method: as §1

The structures appear in SMILES notation.

Coagulation factor X, sequence (P00742 41-179 limits assumed): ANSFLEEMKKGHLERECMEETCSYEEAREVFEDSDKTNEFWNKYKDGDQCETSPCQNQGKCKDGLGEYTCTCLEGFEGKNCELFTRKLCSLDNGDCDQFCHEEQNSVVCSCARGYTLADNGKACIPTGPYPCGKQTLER
Coagulation factor X, sequence (P00742 235-488 limits assumed): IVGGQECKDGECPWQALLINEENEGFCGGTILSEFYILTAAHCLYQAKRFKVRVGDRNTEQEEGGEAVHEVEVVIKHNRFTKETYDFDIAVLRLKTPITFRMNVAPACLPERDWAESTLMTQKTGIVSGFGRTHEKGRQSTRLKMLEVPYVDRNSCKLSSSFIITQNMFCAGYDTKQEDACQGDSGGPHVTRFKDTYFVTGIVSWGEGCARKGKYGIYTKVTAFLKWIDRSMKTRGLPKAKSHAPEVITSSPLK

For `CN(C)C(=O)c1cccc(Oc2nc(Oc3cc(C(=N)N)ccc3O)c(F)c(OC3CCN(CC(=O)O)CC3)c2F)c1`, the Ki turned out to be 192 nM on Prothrombin, 770 nM on Serine protease 1 and 0.65 nM at Coagulation factor X. Besides, the concentration at 1 h in data set [1] came to 300 nM. Also, the PT extension in data set [2] worked out at 850 nM. In data set [3], this compound registered a concentration at 2 h of 100 nM.

With `N=C(N)c1ccc(Oc2cccc(Oc3ccc(C(=N)N)cc3)n2)cc1`, the results for the Ki at Prothrombin, on Serine protease 1 and at Coagulation factor X were 550 nM, 2800 nM and 400 nM, respectively.

As to `Cn1ccnc1-c1cccc(Oc2cc(C(=O)O)cc(Oc3cc(C(=N)N)ccc3O)n2)c1`, the Ki at Prothrombin is 180 nM; at Serine protease 1, 660 nM; on Coagulation factor X, 9 nM.

For `N=C(N)c1ccc(O)c(Oc2cc(C(=O)O)cc(Oc3cccc(-n4ccnc4)c3)n2)c1`, the Ki came to 1400 nM on Prothrombin, 1200 nM at Serine protease 1 and 26 nM on Coagulation factor X.

Regarding `COc1ccc(C(=N)N)cc1Oc1nc(Oc2cccc(C(=O)N(C)C)c2)c(F)c(C)c1F`, the values for the inhibition constant Ki at Prothrombin, on Serine protease 1 and at Coagulation factor X were more than 5000 nM, 4300 nM and 740 nM, respectively.

Regarding `Cc1c(F)c(Oc2cccc(CN(C)C)c2)nc(Oc2cccc(C(=N)N)c2)c1F`, the Ki on Prothrombin was determined as 22000 nM; on Coagulation factor X, 640 nM.

`N=C(N)c1ccc(O)c(Oc2cc(C(=O)O)cc(Oc3cccc(C4=NCCN4)c3)n2)c1`: the Ki at Prothrombin was more than 5000 nM; on Serine protease 1, 1400 nM; at Coagulation factor X, 85 nM.

For `N=C(N)c1ccc(Oc2cccc(Oc3cccc(C(=N)N)c3)n2)cc1`, the Ki at Prothrombin was found to be 1200 nM; on Serine protease 1, 1900 nM; at Coagulation factor X it was 130 nM.

Consider `CCOC(=O)CN1CCC(Oc2c(F)c(Oc3cccc(C4=NCCN4C)c3)nc(Oc3cc(C(=N)N)ccc3O)c2F)CC1`, for which the Ki at Prothrombin came out at 190 nM; at Serine protease 1, 300 nM; at Coagulation factor X it was 0.31 nM. The compound also came in with a concentration at 4 h in data set [4] of 200 nM. Moreover, the concentration at 1 h in data set [1] came out at 300 nM. Also, the PT extension in data set [2] worked out at 240 nM. For the same compound, the concentration at 2 h in data set [3] turned out to be 300 nM.

As to `CN1CCN=C1c1cccc(Oc2nc(Oc3cc(C(=N)N)ccc3O)c(F)c(O[C@H]3CN[C@H](C(=O)O)C3)c2F)c1`, the Ki at Prothrombin worked out at 250 nM; on Serine protease 1, 310 nM; on Coagulation factor X it was 0.33 nM. The same compound showed a concentration at 4 h in data set [4] of 800 nM. Further, the concentration at 1 h in data set [1] came out at 3200 nM. This compound yielded a PT extension in data set [2] of 670 nM. The concentration at 2 h in data set [3] is 2200 nM.

Consider `CCOC(=O)[C@@H]1C[C@@H](Oc2c(F)c(Oc3cccc(C(=O)N(C)C)c3)nc(Oc3cc(C(=N)N)ccc3O)c2F)CN1`, for which the figures for the inhibition constant Ki at Prothrombin, on Serine protease 1 and on Coagulation factor X were 280 nM, 740 nM and 0.71 nM, respectively. In addition, the concentration at 4 h in data set [4] stood at 100 nM. This compound had a concentration at 1 h in data set [1] of 300 nM. In data set [2], this compound returned a PT extension of 1400 nM. In data set [3], this compound had a concentration at 2 h of 200 nM.

With `CCOC(=O)CN(C)c1c(F)c(Oc2cccc(C3=NCCN3C)c2)nc(Oc2cc(C(=N)N)ccc2O)c1F`, the figures for the Ki at Prothrombin, at Serine protease 1 and at Coagulation factor X were 630 nM, 240 nM and 0.26 nM, respectively. Moreover, the concentration at 4 h in data set [4] is 100 nM. The compound further returned a concentration at 1 h in data set [1] of 200 nM. The compound also gave a PT extension in data set [2] of 630 nM. This compound gave a concentration at 2 h in data set [3] of 200 nM.

`Cc1c(F)c(Oc2cccc(C(=O)N(C)C)c2)nc(Oc2cc(C(=N)N)ccc2O)c1F`: the Ki at Prothrombin and on Serine protease 1 was 1100 nM in each case.

For `N=C(N)c1cccc(Oc2nc(Oc3cccc(C(=N)N)c3)c(F)cc2F)c1`, the Ki is 37000 nM at Prothrombin, 1200 nM at Serine protease 1 and 24 nM at Coagulation factor X.

`N=C(N)c1cccc(Oc2cc(C(=O)O)cc(Oc3cccc(C(=N)N)c3)n2)c1`: the Ki at Prothrombin was found to be 27000 nM; at Serine protease 1, 570 nM; on Coagulation factor X it was 59 nM.

For the compound `N=C(N)c1cccc(Oc2nc(Oc3cccc(C(=N)N)c3)c(Cl)cc2Cl)c1`, the values for the Ki on Prothrombin, on Serine protease 1 and at Coagulation factor X were more than 5000 nM, 2100 nM and 130 nM, respectively.

For the compound `Cc1c(F)c(Oc2cccc(C(=N)N)c2)nc(Oc2cccc(C(=N)N)c2)c1F`, the Ki at Prothrombin is 22000 nM; on Serine protease 1, 810 nM; on Coagulation factor X it was 13 nM.

`N=C(N)c1ccc(Oc2nc(Oc3ccc(C(=N)N)cc3)c(Cl)cc2Cl)cc1`: the Ki was determined as 1400 nM at Prothrombin, 2700 nM at Serine protease 1 and 620 nM on Coagulation factor X.

For `N=C(N)c1cccc(Oc2cccc(Oc3cccc(C(=N)N)c3)n2)c1`, the Ki came out at 14000 nM on Prothrombin, 1100 nM at Serine protease 1 and 53 nM on Coagulation factor X.

For `N=C(N)c1ccc(/C=C2/CCCC/C(=C/c3ccc(C(=N)N)cc3)C2=O)cc1`, the Ki on Serine protease 1 turned out to be 33 nM; at Coagulation factor X, 0.66 nM.

`Cc1c(F)c(Oc2cccc(C(=N)N)c2)nc(Oc2cccc(C(=O)N(C)C)c2)c1F`: the Ki at Prothrombin came out at 15000 nM; at Serine protease 1, 2700 nM; at Coagulation factor X it was 80 nM.

Consider `CN(C)C(=O)c1cccc(Oc2nc(Oc3cc(C(=N)N)ccc3O)c(F)c(N(C)CC(=O)O)c2F)c1`, for which the inhibition constant Ki at Prothrombin was 4500 nM; on Serine protease 1, 1100 nM; on Coagulation factor X it was 0.41 nM. Besides, the concentration at 1 h in data set [1] came to 300 nM. The compound further registered a PT extension in data set [2] of 1000 nM. The concentration at 2 h in data set [3] was found to be 400 nM.

`CN(C)C(=O)c1cccc(Oc2cc(C(=O)O)cc(Oc3cc(C(=N)N)ccc3O)n2)c1`: the Ki came to 1100 nM at Prothrombin, 300 nM at Serine protease 1 and 3.9 nM at Coagulation factor X.

With `CNC(=O)c1cccc(Oc2nc(Oc3cccc(C(=N)N)c3)c(F)c(C)c2F)c1`, the Ki on Coagulation factor X was 1300 nM.

Consider `Cc1c(F)c(Oc2cccc(C(=O)N(C)C)c2)nc(Oc2cc(C(=N)N)ccc2N)c1F`, for which the Ki at Prothrombin amounted to 2300 nM; at Serine protease 1 it was 550 nM; on Coagulation factor X, 14 nM.

On to `Cc1c(F)c(Oc2cccc(C(=N)N)c2)nc(Oc2cccc(C(N)=O)c2)c1F`, for which the Ki at Prothrombin is more than 5000 nM; at Serine protease 1, more than 5000 nM; on Coagulation factor X, 280 nM.

Regarding `Cc1c(F)c(Oc2ccccc2)nc(Oc2cccc(C(=N)N)c2)c1F`, the Ki at Prothrombin and on Coagulation factor X was more than 5000 nM each time.

For `Cc1c(F)c(Oc2cccc(C(=N)N)c2)nc(Oc2cccc(N(C)C)c2)c1F`, the Ki is 2600 nM on Prothrombin, 1900 nM at Serine protease 1 and 160 nM at Coagulation factor X.

On to `CN1CCN=C1c1cccc(Oc2cc(C(=O)O)cc(Oc3cc(C(=N)N)ccc3O)n2)c1`, for which the results for the Ki at Prothrombin, at Serine protease 1 and on Coagulation factor X were 810 nM, 220 nM and 2.4 nM, respectively.
